Test results published in ChEMBL document CHEMBL1212874, “Natural and semisynthetic azaphilones as a new scaffold for Hsp90 inhibitors” (Bioorg Med Chem, 2010).
Activity calls are given as the source filed them. The rule behind the calls is not given here.

Experiments:
[1] = biological target: T1, Heat shock protein HSP90 (Homo sapiens, UniProt P07900+P08238); assay: Inhibition of HSP90 in human A431 cells assessed as down-regulation of EGFR protein after 24 hrs by immunoblotting; assay type: cell-based; conditions: a-431
How it was run: (§1)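 Cells seeded at 100,000 cells/mL, treated 24 h later for 24 h at the equitoxic IC80 concentration given per compound and cell line. Whole-cell extracts (40 µg) run on SDS-PAGE and immunoblotted. Actin was the loading control, and tubulin the loading control for EGFR.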

[2] = biological target: T1, Heat shock protein HSP90; assay: Inhibition of HSP90 in human A431 cells assessed as down-regulation of Akt protein at IC80 concentration after 24 hrs by immunoblotting; assay type: cell-based; conditions: A-431; how it was run: as §1
[3] = Antiproliferative activity against human JR8 cells after 72 hrs; assay type: functional, cell-based; conditions: JR8, 72 h
[4] = biological target: T1, Heat shock protein HSP90; assay: Inhibition of HSP90 in human JR8 cells assessed as down-regulation of survivin protein at IC80 concentration after 24 hrs by immunoblotting; assay type: cell-based; how it was run: as §1
[5] = biological target: T1, Heat shock protein HSP90; assay: Inhibition of HSP90 in human IGROV1 cells assessed as down-regulation of survivin protein at IC80 concentration after 24 hrs by immunoblotting; assay type: cell-based; conditions: IGROV-1; how it was run: as §1
[6] = biological target: T1, Heat shock protein HSP90; assay: Inhibition of HSP90 in human JR8 cells assessed as down-regulation of Cdk4 protein at IC80 concentration after 24 hrs by immunoblotting; assay type: cell-based; how it was run: as §1
[7] = system: IGROV-1; assay: Induction of apoptosis in human IGROV1 cells assessed as activation of caspase 3 at 11 uM after 48 hrs by Western blotting; assay type: functional, cell-based
How it was run: (§2)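 IGROV-1 cells treated with 11 µM compound for 24 or 48 h. Cells rinsed with ice-cold PBS containing 0.1 mM orthovanadate and lysed in hot sample buffer. 40 µg of total extract run on SDS-PAGE and blotted onto nitrocellulose. Probed for cleaved caspase-3 and PARP-1.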

[8] = Inhibition of yeast full-length recombinant HSP90 ATPase activity expressed in Escherichia coli strain BL21(DE3) assessed as inorganic phosphate release after 3 hrs; design: species or system Saccharomyces cerevisiae
[9] = system: IGROV-1; assay: Induction of apoptosis in human IGROV1 cells assessed as PARP1 cleavage at 11 uM after 48 hrs by Western blotting; assay type: functional, cell-based; how it was run: as §2
[10] = biological target: T1, Heat shock protein HSP90; assay: Inhibition of HSP90 in human A431 cells assessed as down-regulation of Cdk4 protein at IC80 concentration after 24 hrs by immunoblotting; assay type: cell-based; conditions: A-431; how it was run: as §1
[11] = biological target: T1, Heat shock protein HSP90; assay: Inhibition of HSP90 in human A431 cells assessed as reduction of Hsp70/Hsp90 precipitation at IC80 concentration after 4 hrs by co-immunoprecipitation analysis; assay type: cell-based; conditions: A-431
[12] = biological target: T1, Heat shock protein HSP90; assay: Inhibition of HSP90 in human A431 cells assessed as down-regulation of Raf-1 protein at IC80 concentration after 24 hrs by immunoblotting; assay type: cell-based; conditions: A-431; how it was run: as §1
[13] = biological target: T1, Heat shock protein HSP90; assay: Inhibition of HSP90 in human IGROV1 cells assessed as down-regulation of Akt protein at IC80 concentration after 24 hrs by immunoblotting; assay type: cell-based; conditions: IGROV-1; how it was run: as §1
[14] = biological target: T1, Heat shock protein HSP90; assay: Inhibition of HSP90 in human A431 cells assessed as down-regulation of survivin protein at IC80 concentration after 24 hrs by immunoblotting; assay type: cell-based; conditions: A-431; how it was run: as §1
[15] = biological target: T1, Heat shock protein HSP90; assay: Inhibition of HSP90 in human JR8 cells assessed as down-regulation of Akt protein at IC80 concentration after 24 hrs by immunoblotting; assay type: cell-based; how it was run: as §1
[16] = biological target: T1, Heat shock protein HSP90; assay: Inhibition of HSP90 in human IGROV1 cells assessed as down-regulation of Raf-1 protein at IC80 concentration after 24 hrs by immunoblotting; assay type: cell-based; conditions: IGROV-1; how it was run: as §1
[17] = biological target: T1, Heat shock protein HSP90; assay: Inhibition of HSP90 in human A431 cells assessed as down-regulation of EGFR protein at IC80 concentration after 24 hrs by immunoblotting; assay type: cell-based; conditions: A-431; how it was run: as §1
[18] = biological target: T1, Heat shock protein HSP90; assay: Inhibition of HSP90 in human A431 cells assessed as down-regulation of survivin protein after 24 hrs by immunoblotting; assay type: cell-based; conditions: a-431; how it was run: as §1
[19] = biological target: T1, Heat shock protein HSP90; assay: Inhibition of HSP90 in human A431 cells expressing p53 mutant assessed as down-regulation of p53 protein at IC80 concentration after 24 hrs by immunoblotting; assay type: cell-based; conditions: A-431; how it was run: as §1
[20] = biological target: T1, Heat shock protein HSP90; assay: Inhibition of HSP90 in human A431 cells assessed as reduction of Raf-1/Hsp90 precipitation at IC80 concentration after 4 hrs by co-immunoprecipitation analysis; assay type: cell-based; conditions: A-431
[21] = biological target: T1, Heat shock protein HSP90; assay: Inhibition of HSP90 in human A431 cells assessed as down-regulation of Akt protein after 24 hrs by immunoblotting; assay type: cell-based; conditions: a-431; how it was run: as §1
[22] = biological target: T1, Heat shock protein HSP90; assay: Inhibition of HSP90 in human A431 cells assessed as down-regulation of Cdk4 protein after 24 hrs by immunoblotting; assay type: cell-based; conditions: a-431; how it was run: as §1
[23] = Binding affinity to HSP90 after 4 hrs by fluorescence polarization assay
[24] = biological target: T1, Heat shock protein HSP90; assay: Inhibition of HSP90 in human IGROV1 cells assessed as down-regulation of Cdk4 protein at IC80 concentration after 24 hrs by immunoblotting; assay type: cell-based; conditions: IGROV-1; how it was run: as §1
[25] = biological target: T1, Heat shock protein HSP90; assay: Inhibition of HSP90 in human A431 cells assessed as reduction of Raf-1/Hsp90 precipitation at 11 uM after 4 hrs by co-immunoprecipitation analysis; conditions: A-431
[26] = biological target: T1, Heat shock protein HSP90; assay: Inhibition of HSP90 in human A431 cells assessed as up-regulation of HSP70 protein at IC80 concentration after 24 hrs by immunoblotting; assay type: cell-based; conditions: A-431; how it was run: as §1
[27] = system: A-431; assay: Antiproliferative activity against human A431 cells after 72 hrs; assay type: functional, cell-based; conditions: A-431, 72 h
[28] = biological target: T1, Heat shock protein HSP90; assay: Inhibition of HSP90 in human A431 cells assessed as reduction of Hsp70/Hsp90 precipitation at 11 uM after 4 hrs by co-immunoprecipitation analysis; conditions: A-431
[29] = system: IGROV-1; assay: Antiproliferative activity against human IGROV1 cells after 72 hrs; assay type: functional, cell-based; conditions: IGROV-1, 72 h
[30] = biological target: T1, Heat shock protein HSP90; assay: Inhibition of HSP90 in human JR8 cells assessed as down-regulation of EGFR protein at IC80 concentration after 24 hrs by immunoblotting; assay type: cell-based; how it was run: as §1
[31] = biological target: T1, Heat shock protein HSP90; assay: Inhibition of HSP90 in human JR8 cells assessed as down-regulation of Raf-1 protein at IC80 concentration after 24 hrs by immunoblotting; assay type: cell-based; how it was run: as §1
[32] = system: NCI-H460; assay: Antiproliferative activity against human NCI-H460 cells after 72 hrs; assay type: functional, cell-based; conditions: NCI-H460, 72 h
[33] = system: IGROV-1; assay: Antitumor activity against human IGROV1 cells xenografted in athymic Swiss nude mouse assessed as increase of mouse survival at 25 mg/kg, ip administered qd for 4 days/week for 2 weeks; assay type: functional, organism-based; design: dose 25 mg/kg
How it was run: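 Female athymic Swiss nude mice, 8–10 weeks old. IGROV-1 ovarian carcinoma was serially passaged ip as ascites, and 2.5 × 10^6 cells in 0.2 mL saline were injected ip. Dosing ip at 25 mg/kg daily, 4 days/week for 2 weeks, began the day after implant. End point was median survival time, reported as T/C% (treated/control MST × 100).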

[34] = Binding affinity to HSP90 by surface plasmon resonance analysis
[35] = Antiproliferative activity against human STO cells after 72 hrs; assay type: functional, cell-based
How it was run: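 Cells seeded 24 h before, then exposed to compound for 72 h (about three doublings in controls), in medium with 10% heat-inactivated FBS at 37 °C. Compound dissolved fresh in DMSO and diluted in medium. Adherent cells trypsinized and counted electronically. IC50 is the concentration giving 50% growth inhibition, read from dose–response curves.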

EC50 [1]	inhibition [6]	IC50 [8]	inhibition [13]	inhibition [15]	inhibition [16]	inhibition [17]	inhibition [20]	EC50 [21]	EC50 [22]	IC50 [23]	IC50 [27]	inhibition [30]	Raf-1 protein down-regulation [31]	IC50 [32]	SMILES	IC50 [3]	inhibition [4]	EC50 [18]	IC80 [27]	IC50 [29]	further results
11 µM	Active	9.87 µM	Active	Active	Active	Active	Active	16.8 µM	8.49 µM	61.7 µM	5.53 µM	Active	Active	50 µM	CCC(C)/C=C/C=C/C=C/C(=O)/C=C(\O)C1=C2C=C3CC(CO)OC=C3C(=O)[C@]2(C)OC1=O (some centres undefined) [BULGARIALACTONE B]	6.42 µM	Active	11 µM	11 µM	4.65 µM	inhibition [2]: Active; inhibition [5]: Active; inhibition [7]: Active; inhibition [9]: Active; inhibition [10]: Active; inhibition [11]: Active; inhibition [12]: Active; inhibition [14]: Active; inhibition [19]: Active; inhibition [24]: Active; inhibition [25]: Active; inhibition [26]: inactive; inhibition [28]: Active; Activity [33]: Active; Kd [34]: 0.0013 µM
3.57 µM	Active	5.75 µM	Active	Active	Active	Active	Active	8.93 µM	4.93 µM	27.7 µM	0.3 µM	Active	Active	4.3 µM	CCC(C)/C=C/C=C/C=C/C(=O)/C=C(\O)C1=C2C=C(CC(O)CO)/C(=C/NCc3ccccc3)C(=O)[C@]2(C)OC1=O (some centres undefined)	4.8 µM	Active	2.32 µM	2.7 µM	0.2 µM	IC80 [3]: 10.7 µM; IC50 [35]: 3.57 µM; IC80 [35]: 11.6 µM; IC80 [29]: 2.3 µM
